Source: ChEMBL document CHEMBL1773069, “Marinoquinolines A-F, pyrroloquinolines from Ohtaekwangia kribbensis (Bacteroidetes)” (J Nat Prod, 2011)
Converted amounts (≈) assume the structure as drawn. The source made the active and inactive calls. The rule behind the calls is not given here.

What was measured:
[1] = Cytotoxicity against human KB-3-1 cells after 5 days by MTT assay; type: functional, cell-based; conditions: KB 3-1, 120 h
Method in brief: (§1)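 Culture media were DMEM for KB-3-1 and L929, EBM-2 for HUVEC and RPMI for MCF-7, each with 10% FBS, at 37 °C under 10% CO2. Serial dilutions from a 1 mg/mL methanol stock were added to cell suspension (50 000/mL). After 5 days, MTT was read at 590 nm. IC50 (50% growth inhibition versus control) came from dose–response curves. Methanol served as negative control.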

Plasmodium falciparum = assay: Antimalarial activity against Plasmodium falciparum K1 intra-erythrocytic form; type: functional, organism-based
Leishmania donovani = assay: Antileishmanial activity against Leishmania donovani MHOM-ET-67/L82 axenic amastigotes; type: functional, organism-based
MCF7 = assay: Cytotoxicity against human MCF7 cells after 5 days by MTT assay; type: functional, cell-based; conditions: MCF7, 120 h; method in brief: as §1
Trypanosoma cruzi = assay: Antiparasitic activity against Trypanosoma cruzi Tulahuen C4 amastigotes; type: functional, organism-based
L6 = assay: Cytotoxicity against rat L6 cells by MTT assay; type: cell-based
HUVEC = assay: Cytotoxicity against HUVEC after 5 days by MTT assay; type: cell-based; conditions: Homo sapiens, 120 h; method in brief: as §1
Escherichia coli [2] = assay: Antimicrobial activity against Escherichia coli at 33.5 ug/ml after 24 to 48 hrs; type: functional, organism-based
[3] = test system: Trypanosoma brucei rhodesiense; assay: Antiparasitic activity against Trypanosoma brucei rhodesiense STIB 900 trypomastigotes; type: functional, organism-based
L929 = assay: Cytotoxicity against mouse L929 cells after 5 days by MTT assay; type: functional, cell-based; conditions: L929, 120 h; method in brief: as §1
[4] = test system: Schizosaccharomyces pombe; assay: Antifungal activity against Schizosaccharomyces pombe after 24 to 48 hrs; type: functional
Method in brief: (§2)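 Broth microdilution in 96-well plates. Bacteria were grown in EBS medium. Yeasts and fungi were grown in MYC medium (1.0% phytone peptone, 1.0% glucose, 50 mM HEPES, pH 7.0). Inoculum was test organism diluted 1:100 in medium. Compound was diluted 1:1 serially from 33.5 to […] μg/mL. Plates were shaken at 600 rpm, 30 °C, for 24–48 h. MIC was the lowest concentration preventing visible growth.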

Rhodotorula glutinis = assay: Antifungal activity against Rhodotorula glutinis after 24 to 48 hrs; type: functional; method in brief: as §2
Micrococcus luteus = assay: Antibacterial activity against Micrococcus luteus after 24 to 48 hrs; type: functional; method in brief: as §2
Nocardia sp. = assay: Antibacterial activity against Nocardia flava after 24 to 48 hrs; type: functional; method in brief: as §2
Mucor hiemalis = assay: Antifungal activity against Mucor hiemalis after 24 to 48 hrs; type: functional; method in brief: as §2
Escherichia coli [5] = assay: Antimicrobial activity against Escherichia coli after 24 to 48 hrs; type: functional, organism-based; method in brief: as §2
[6] = test system: Schizosaccharomyces pombe; assay: Antifungal activity against Schizosaccharomyces pombe at 33.5 ug/ml after 24 to 48 hrs; type: functional, organism-based

Cc1nc2ccccc2c2cc[nH]c12 [MARINOQUINOLINE A]
IC50 [1]: 2.2 µg/mL (≈ 12.1 µM) | IC50 (Plasmodium falciparum): 9.8 µM | IC50 (Leishmania donovani): > 549 µM | IC50 (MCF7): 3.5 µg/mL (≈ 19.2 µM) | IC50 (Trypanosoma cruzi): 29.5 µM | IC50 (L6): 30.6 µM | IC50 (HUVEC): 1.5 µg/mL (≈ 8.23 µM) | Activity (Escherichia coli [2]): Active | IC50 [3]: 54.4 µM | IC50 (L929): 5.5 µg/mL (≈ 30.2 µM)

c1ccc(Cc2nc3ccccc3c3cc[nH]c23)cc1 [MARINOQUINOLINE C]
IC50 [1]: 2 µg/mL (≈ 7.74 µM) | IC50 (Plasmodium falciparum): 5.5 µM | IC50 (Leishmania donovani): 58.8 µM | IC50 (MCF7): 2.6 µg/mL (≈ 10.1 µM) | IC50 (Trypanosoma cruzi): 28.3 µM | IC50 (L6): 39.1 µM | IC50 (HUVEC): 0.55 µg/mL (≈ 2.13 µM) | MIC [4]: 33.5 µg/mL (≈ 130 µM) | MIC (Rhodotorula glutinis): 33.5 µg/mL (≈ 130 µM) | IC50 [3]: 42.2 µM | IC50 (L929): 5.4 µg/mL (≈ 20.9 µM)

Oc1ccc(Cc2nc3ccccc3c3cc[nH]c23)cc1 [MARINOQUINOLINE D]
IC50 [1]: 3.2 µg/mL (≈ 11.7 µM) | IC50 (Plasmodium falciparum): 15 µM | Activity (Micrococcus luteus): inactive | IC50 (Leishmania donovani): 120 µM | IC50 (MCF7): 3.2 µg/mL (≈ 11.7 µM) | Activity (Nocardia sp.): inactive | IC50 (Trypanosoma cruzi): 27 µM | IC50 (L6): 66.4 µM | IC50 (HUVEC): 2.5 µg/mL (≈ 9.11 µM) | Activity (Mucor hiemalis): inactive | Activity (Escherichia coli [5]): inactive | Activity [4]: inactive | Activity (Rhodotorula glutinis): inactive | IC50 [3]: 61.2 µM | IC50 (L929): 1.1 µg/mL (≈ 4.01 µM)

c1ccc2c(c1)nc(-c1c[nH]c3ccccc13)c1[nH]ccc12 [MARINOQUINOLINE E]
IC50 [1]: 4.5 µg/mL (≈ 15.9 µM) | IC50 (Plasmodium falciparum): 7.6 µM | MIC (Micrococcus luteus): 33.5 µg/mL (≈ 118 µM) | IC50 (Leishmania donovani): 63.9 µM | IC50 (MCF7): 1.9 µg/mL (≈ 6.71 µM) | MIC (Nocardia sp.): 33.5 µg/mL (≈ 118 µM) | IC50 (Trypanosoma cruzi): 23.6 µM | IC50 (L6): 35.6 µM | IC50 (HUVEC): 5.8 µg/mL (≈ 20.5 µM) | MIC (Mucor hiemalis): 33.5 µg/mL (≈ 118 µM) | MIC [4]: 33.5 µg/mL (≈ 118 µM) | MIC (Rhodotorula glutinis): 33.5 µg/mL (≈ 118 µM) | IC50 [3]: 51.5 µM | IC50 (L929): 5.5 µg/mL (≈ 19.4 µM)

O=C(c1c[nH]c2ccccc12)c1nc2ccccc2c2cc[nH]c12 [MARINOQUINOLINE F]
IC50 [1]: 0.3 µg/mL (≈ 0.964 µM) | Activity [6]: Active | IC50 (Plasmodium falciparum): 1.7 µM | IC50 (Leishmania donovani): 16.1 µM | IC50 (MCF7): 1.6 µg/mL (≈ 5.14 µM) | IC50 (Trypanosoma cruzi): 21.8 µM | IC50 (L6): 12.5 µM | IC50 (HUVEC): 2.8 µg/mL (≈ 8.99 µM) | IC50 [3]: 39 µM | IC50 (L929): 4.1 µg/mL (≈ 13.2 µM)

Nc1nc(N)nc(Nc2ccc([As]3SCC(CO)S3)cc2)n1 (centres undefined) [MELARSOPROL]
IC50 [3]: 0.012 µM

COc1cc([C@@H]2c3cc4c(cc3[C@H](O)[C@H]3COC(=O)[C@H]23)OCO4)cc(OC)c1OC [PODOFILOX]
IC50 (L6): 0.021 µM

CC[C@]1(O)C[C@@H]2CN(CCc3c([nH]c4ccccc34)[C@@](C(=O)OC)(c3cc4c(cc3OC)N(C)[C@H]3[C@@](O)(C(=O)OC)[C@H](OC(C)=O)[C@]5(CC)C=CCN6CC[C@]43[C@@H]65)C2)C1 [VINBLASTINE]
IC50 [1]: 0.0086 µg/mL (≈ 0.0106 µM) | IC50 (L929): 0.018 µg/mL (≈ 0.0222 µM)
